Measured values as given in ChEMBL document CHEMBL3779860, “A Designed Tryptophan- and Lysine/Arginine-Rich Antimicrobial Peptide with Therapeutic Potential for Clinical Antibiotic-Resistant Candida albicans Vaginitis” (J Med Chem, 2016).
Calls of active or inactive are those of the source. The calls are words filed in the database; no cut-off is given here.

What was measured:
Mus musculus [1] = assay: (§1) Antiinflammatory activity in antibiotic resistant Candida albicans clinical isolate 08030809 induced mouse vaginitis model assessed as reduction in IL-6 secretion in vaginal tissue at 20 ug administered as intravaginal instillation measured on day 10 by ELISA; assay type: functional, Vagina
In short: (§2)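 Same estradiol-primed mouse model, infected intravaginally with C. albicans 08030809 and treated by intravaginal instillation (20 µL/mouse). Vaginal canals excised on day 10 of treatment and homogenised in 0.9% NaCl. Supernatant taken after 2,000 g for 15 min. TNF-α, IL-6, IL-1β and IL-10 measured by ELISA. Mean ± SE of three independent experiments; unpaired t-test versus vehicle.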

Candida albicans [2] = assay: Antimicrobial activity against antibiotic resistant Candida albicans clinical isolate 08030809 assessed as clone count at 5 times MIC after 3 hrs by colony counting assay (reference value: 3687 +/- 543 CFU); assay type: functional
Candida albicans [3] = assay: Effect on cell morphology in antibiotic resistant Candida albicans clinical isolate 08030809 assessed as intracellular inclusions at MIC to 2.5 times MIC after 30 mins by scanning electron microscopy; assay type: functional, organism-based
In short: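 Exponential-phase C. albicans 08030809 was washed in PBS and resuspended in Sabouraud medium. Cells were treated 30 min at 37°C alongside a vehicle control. They were then fixed in 2.5% glutaraldehyde (4°C, 2 h) and 1% osmium tetroxide, dehydrated through graded ethanol, freeze-dried from tert-butanol, gold-coated and imaged by SEM. Images are typical of three experiments.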

Mus musculus [4] = assay: as §1, with “microabscess number” for “IL-6 secretion”, “50” for “20”, “after 16 days” for “on day 10”, “hematoxylin-eosin staining based microscopic method” for “ELISA”; assay type: functional, organism-based; settings: Vagina
In short: (§3)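 Mice given weekly subcutaneous estradiol valerate (0.5 mg in 0.1 mL vegetable oil) 72 h before infection. Infected intravaginally with 20 µL of 10^7 CFU/mL C. albicans 08030809. Intravaginal instillation of 20 µL daily for 16 days. Vaginal canals excised after lavage, formalin-fixed, paraffin-embedded, HE-stained. Microabscesses counted per high-power field over 6 fields per section, three independent experiments.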

Mus musculus [5] = assay: Antiinflammatory activity in antibiotic resistant Candida albicans clinical isolate 08030809 induced mouse vaginitis model assessed as microabscess number in vaginal tissue at 20 ug administered as intravaginal instillation measured after 16 days by hematoxylin-eosin staining based microscopic method (reference value: 61); assay type: functional, Vagina; in short: as §3
Candida albicans [6] = assay: Antimicrobial activity against antibiotic resistant Candida albicans clinical isolate 08030809 assessed as clone count at MIC after 1 hr by colony counting assay (reference value: 228 +/- 23 CFU); assay type: functional
Candida albicans [7] = assay: Antimicrobial activity against antibiotic resistant Candida albicans clinical isolate 08030809 assessed as clone count at 10 times MIC after 30 mins by colony counting assay (reference value: 156 +/- 16 CFU); assay type: functional
Candida albicans [8] = assay: Antimicrobial activity against antibiotic resistant Candida albicans clinical isolate 08030809 compound treated in NaCl solution measured after 36 hrs by disc diffusion method; assay type: functional; settings: isolate 08030809, 36 h
In short: (§4)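 Salt-tolerance test: peptide at 2 mg/mL was prepared in sterile ddH2O, in 150 mM NaCl, or in PBS (150 mM NaCl, 2.7 mM KCl, 1.5 mM KH2PO4, 8 mM K2HPO4, pH 7.2). Anti-C. albicans activity was then assessed by inhibition zone on Sabouraud medium with 0.7% agar.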

Mus musculus [9] = assay: Antiinflammatory activity in antibiotic resistant Candida albicans clinical isolate 08030809 induced mouse vaginitis model assessed as reduction in IL-6 secretion in vaginal tissue at 50 ug administered as intravaginal instillation measured on day 10 by ELISA; assay type: functional, Vagina; in short: as §2
Candida albicans [10] = assay: Antimicrobial activity against antibiotic resistant Candida albicans clinical isolate 08032821 compound treated in double distilled water measured after 36 hrs by disc diffusion method; assay type: functional; settings: isolate 08032821, 36 h; in short: as §4
Mus musculus [11] = assay: Antiinflammatory activity in antibiotic resistant Candida albicans clinical isolate 08030809 induced mouse vaginitis model assessed as reduction in TNF-alpha secretion in vaginal tissue at 50 ug administered as intravaginal instillation measured on day 10 by ELISA; assay type: functional, Vagina; in short: as §2
Candida albicans [12] = assay: Antimicrobial activity against antibiotic resistant Candida albicans clinical isolate 08032710 compound treated in NaCl solution measured after 36 hrs by disc diffusion method; assay type: functional; settings: isolate 08032710, 36 h; in short: as §4

In the case of H-VKRWKKWRWKWKKWV-NH2, the “inhibition (INH)” value (Mus musculus [1]) is reported as 46%, the Activity (Candida albicans [2]) is reported as 0 CFU and the Activity (Candida albicans [3]) is reported as “Active”. For the same substance, the Activity (Mus musculus [4]) was “Active”, the Activity (Mus musculus [5]) was <3 and the Activity (Candida albicans [6]) was 0 CFU. The Activity (Candida albicans [7]) was 0 CFU, the MIC (Candida albicans [8]) was 1.4 µg/mL and the “inhibition (INH)” value (Mus musculus [9]) was 57%. For the same substance, the MIC (Candida albicans [10]) was 2.65 µg/mL, the “inhibition (INH)” value (Mus musculus [11]) was 53% and the MIC (Candida albicans [12]) was 2.79 µg/mL.
